In assay [1] the test system is U937 cells. In words: Apoptosis, Annexin V staining, FACS. It is filed as cell-based, human. The following applies: 24 hours.
Assay [2] concerns JMML cells (PTPN11E76K/+). The assay is described as follows: Total cell number in GM-CSF-containing medium. It is filed as cell-based, human.
Assay [3] relates to SHP2 PTP domain. The assay is described as follows: Fluorescence titration. It is filed as binding. The following applies: increasing compound concentrations. The method, boiled down:
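Intrinsic tryptophan fluorescence of the GST-fused SHP2 PTP domain (purified), diluted in 20 mM Tris-HCl pH 7.5. Protein level is held constant while test compound is raised stepwise. Spectra are recorded on a luminescence spectrometer, and fluorescence is plotted against log compound concentration (M). The experiment was repeated twice; data are mean±S.E.M. of triplicates.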

Assay [4] deals with Hela cells. In words: HeLa cell growth after control or SHP2 siRNA. It is filed as cell-based. The following applies: 24 hours treatment. Summed up: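 HeLa cells were transfected with control or SHP2 siRNA (400 pmoles/8.0×10^5 cells). After 48 h they were exposed to test compound at graded concentrations or DMSO, and cell numbers were determined 24 h later. Treated knockdown and control cells were each normalized to their untreated counterparts. Knockdown was confirmed by anti-SHP2 immunoblot with β-actin as loading control. Triplicates; three experiments.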

For assay [5], the system named is U937 human lymphoma cells (PTPN11 G60R). In words: Cell proliferation assay. It is filed as cell-based. The following applies: 48 hours.
Assay [6] has as its system H661 cells. The assay is described as follows: Cell cycle analysis. It is filed as cell-based, human.
In assay [7] the test system is myeloid blasts from JMML patients with the PTPN11E76K/+ mutation. The assay is described as follows: Colony-forming unit assay, GM-CSF. It is filed as cell-based, human. The following applies: GM-CSF 1.0 ng/mL, 14 days. The method, boiled down:
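Bone marrow cells or splenocytes from JMML patients carrying PTPN11E76K/+ were plated at 5×10^4 cells/mL in 0.9% methylcellulose IMDM with 30% FBS, glutamine (10^-4 M), β-mercaptoethanol (3.3×10^-5 M) and GM-CSF (1.0 ng/mL), plus test compound at varying doses or matching DMSO. After 14 days at 37°C in 5% CO2, CFU-GM and CFU-M colonies were counted and normalized to DMSO-treated cells. Three patient samples were run in triplicate.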

The test system of assay [8] is myeloid progenitors from PTPN11E76K/+ mice. The assay is described as follows: Colony-forming unit assay, GM-CSF. It is filed as cell-based, mouse. The following applies: GM-CSF 1.0 ng/mL, 7 days. The method, boiled down:
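Bone marrow from PTPN11E76K/+/Mx1-Cre+ and PTPN11+/+/Mx1-Cre+ mice was plated at 5×10^4 cells/mL in 0.9% methylcellulose IMDM with 30% FBS, glutamine, β-mercaptoethanol and GM-CSF (1.0 ng/mL), with test compound at varying doses or DMSO. CFU-GM and CFU-M colonies were counted after 7 days at 37°C in 5% CO2 and normalized to colonies from DMSO-treated WT cells. Triplicates, two independent experiments.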

In assay [9] the test system is H661 human lung cancer cells (PTPN11 N58S). In words: Cell proliferation assay. The following applies: 48 hours. It is filed as cell-based.
For assay [10], the system named is PTPN11E76K/+ mouse embryonic fibroblasts. In words: MEF cell growth. It is filed as cell-based. The following applies: Cryptotanshinone 20 μM.
Assay [11] deals with SHP2. In words: Reversibility test by extensive washing of the enzyme-inhibitor complex. It is filed as biochemical.
For assay [12], the system named is GST-SHP2 PTP. The assay is described as follows: Enzymatic kinetic analyses. It is filed as biochemical. The following applies: Cryptotanshinone 25 μM.
Assay [13] concerns IL-3-induced activation of Erk, Akt, Jak2, and Stat5. In words: IL-3 signaling in Ba/F3 cells, immunoblotting. It is filed as cell-based. The method, boiled down: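 Ba/F3 cells were starved overnight in serum- and cytokine-free RPMI 1640, pretreated for 3 h with test compound (20 μM for the time course, graded concentrations for dose response), then stimulated with IL-3 (1.0 ng/mL) for set times or 10 min. RIPA lysates (50 μg protein) were run on 10% SDS-PAGE and immunoblotted for p-Erk, p-Akt, p-Jak2 and p-Stat5 with ECL detection. Blots were reprobed for total proteins; three repeats.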

The subject of assay [14] is WT mouse embryonic fibroblasts. In words: MEF cell growth. It is filed as cell-based. The following applies: Cryptotanshinone 20 μM.
Assay [15] has as its target T1, SHP2 PTP domain (GST-SHP2 PTP) (Homo sapiens, UniProt Q06124).
T1 sequence (Q06124 247-517 limits assumed): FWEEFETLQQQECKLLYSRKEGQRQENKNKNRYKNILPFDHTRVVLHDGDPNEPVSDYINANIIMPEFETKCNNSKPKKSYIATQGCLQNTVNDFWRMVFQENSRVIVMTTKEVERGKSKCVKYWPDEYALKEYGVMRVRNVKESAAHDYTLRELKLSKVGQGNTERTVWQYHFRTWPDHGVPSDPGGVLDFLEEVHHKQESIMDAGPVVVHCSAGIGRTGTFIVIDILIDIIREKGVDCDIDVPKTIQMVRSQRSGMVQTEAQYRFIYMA
It is filed as biochemical. The following applies: phospho-EGFR peptide substrate. The method, boiled down: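 In-house purified GST-SHP2 PTP domain (0.5 μg) was preincubated with test compound at various concentrations for 30 min at room temperature. Buffer: 25 mM Tris-HCl pH 7.4, 50 mM NaCl, 5 mM DTT, 2.5 mM EDTA. EGFR pTyr peptide (DADEpYLIPQQG) was added to 0.2 mM final, then 30°C for 30 min. Released phosphate was detected with Malachite Green, reading OD620 after 10 min.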

Assay [16] has as its system SHP1. The assay is described as follows: In vitro phosphatase activity assay, phospho-EGFR peptide substrate. It is filed as biochemical.

On to `C[C@H]1COC2=C1C(=O)C(=O)c1c2ccc2c1CCCC2(C)C` [Cryptotanshinone], for which, in assay [1], the “apoptosis in U937 cells” value is given as “robust induction of apoptosis”. In assay [2], the “total cell number of JMML cells” value is given as “greatly decreased”. The “quenching of SHP2 fluorescence” value in assay [3] is “strong quenching of SHP2 fluorescence in a dose-dependent manner”. In addition, the “proliferation of control siRNA cells” value in [4] is on record as “decreased”. The “sensitivity of SHP2-depleted cells” value in assay [4] (SHP2 siRNA) was “much less sensitive”. For the same molecule, the “cell proliferation of U937 cells” value in [5] is “decreased cell proliferation in a dose-dependent manner”. In addition, in [6], the “cell cycle effect in H661 cells” value is “G1-S arrest”. In addition, the “colony formation of JMML myeloid blasts” value in assay [7] is on record as “exquisitely sensitive”. Also, the “colony-forming capabilities of mutant SHP2-expressing progenitors” value in assay [8] is “significantly reduced”. The “cell proliferation of H661 cells” value in assay [9] was “decreased cell proliferation in a dose-dependent manner”. Also, in assay [10], the “cell growth of PTPN11E76K/+ MEFs” value was “decreased cell growth” and the “sensitivity of PTPN11E76K/+ MEFs relative to WT” value is reported as “more sensitive”. Moreover, in [11], the “reversibility of SHP2 inhibition” value is reported as “irreversible inhibitor”. In assay [12], the “change of Vmax by inhibitor” value is “decreased” and the type of inhibition result is “mixed-type inhibitor”. Moreover, the “tyrosine-phosphorylation of Gab2 and Gab2-SHP2 interaction” value in assay [13] was “markedly decreased”. Besides, in assay [13] (3 hours pretreatment, IL-3 1.0 ng/mL), the “IL-3-induced activation of Erk, Akt, Jak2, and Stat5 (phosphorylation levels)” value is reported as “greatly suppressed”. In addition, the “cell growth of WT MEFs” value in [14] is given as “decreased cell growth”.

In the case of `Cc1cccc2c3c(ccc12)C1=C(C(=O)C3=O)[C@@H](C)CO1` [Dihydrotanshinone], the “SHP2 IC50, fold lower than that of Cryptotanshinone” value (“SHP2 IC50, fold lower than that” below) in assay [15] came to 5.71 fold. For the same molecule, the “selectivity between SHP2 and SHP1” value in assay [16] is “no selectivity between SHP2 and SHP1”.

Take `Cc1coc2c1C(=O)C(=O)c1c-2ccc2c1CCCC2(C)C` [Tanshinone IIA]: the “SHP2 IC50, fold lower than that” value in [15] was found to be 8.69 fold. Further, the “selectivity between SHP2 and SHP1” value in [16] was “no selectivity between SHP2 and SHP1”.

On to `Cc1coc2c1C(=O)C(=O)c1c-2ccc2c(C)cccc12` [Tanshinone I], for which the “SHP2 IC50, fold lower than that” value in assay [15] is listed as 8.75 fold. The “selectivity between SHP2 and SHP1” value in [16] is “no selectivity between SHP2 and SHP1”.

(Values after PMC4159095 (Journal of medicinal chemistry, 2013).)
